Measured values as given in ChEMBL document CHEMBL1154610, “Discovery and preclinical evaluation of [4-[[1-(3-fluorophenyl)methyl]-1H-indazol-5-ylamino]-5-methylpyrrolo[2,1-f][1,2,4]triazin-6-yl]carbamic acid, (3S)-3-morpholinylmethyl ester (BMS-599626), a selective and orally efficacious inhibitor of human epidermal growth factor receptor 1 and 2 kinases” (J Med Chem, 2009).

Key:
[1] = Metabolic stability in mouse liver microsomes assessed per mg of protein at 10 uM after 10 mins; format: ADME, Microsome
In short: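 Mouse liver microsomes incubated with compound at 10 µM for 10 min; metabolic rate expressed as nmol/min/mg protein.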

[2] = Cmax in rat at 10 mg/kg, po; format: ADME, organism-based; set-up: dose 10 mg/kg, route oral; settings: in vivo
[3] = biological target: T1, Epidermal growth factor receptor and ErbB2 (HER1 and HER2) (Homo sapiens) (UniProt P04626+P00533); experiment: Inhibition of HER1/HER2-mediated MAPK phosphorylation in human GEO cells by Western blot; format: cell-based
[4] = Volume of distribution at steady state in cynomolgus monkey at 5 mg/kg, iv; format: ADME, organism-based, Macaca fascicularis; set-up: dose 5 mg/kg, route intravenous; settings: in vivo, read-out: Vdss
In short: (§1)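 Monkey PK, mean of two animals. Compound given as a solution in PEG400/Tween80/water (50:0.1:50), 5 mg/kg both orally and iv. Tmax from the oral route; steady-state volume of distribution from the iv route.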

[5] = Tmax in rat at 10 mg/kg, po; format: ADME, organism-based; set-up: dose 10 mg/kg, route oral; settings: in vivo
In short: (§2)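 Rat PK, average of three animals. Solution formulation in PEG400/Tween80/water (50:0.1:50), given orally at 10 mg/kg or iv at 2.5 mg/kg. Tmax comes from oral dosing; Vss comes from iv dosing.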

[6] = Mean residence time in mouse at 25 mg/kg, iv; format: ADME, organism-based; set-up: dose 25 mg/kg, route intravenous; settings: in vivo
[7] = Clearance in mouse at 25 mg/kg, iv; format: ADME, organism-based; set-up: dose 25 mg/kg, route intravenous; settings: in vivo
[8] = Clearance in rat at 2.5 mg/kg, iv; format: ADME, organism-based; set-up: dose 2.5 mg/kg, route intravenous; settings: in vivo
[9] = Half life in cynomolgus monkey plasma at 5 mg/kg, po; format: ADME, organism-based, Macaca fascicularis; set-up: dose 5 mg/kg, route oral
[10] = Tmax in mouse at 120 mg/kg, po; format: ADME, organism-based; set-up: dose 120 mg/kg, route oral; settings: in vivo
In short: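 Mouse PK, average of three animals. Solution formulation in PG/Tween80/water (40:10:50), given orally at 120 mg/kg or iv at 25 mg/kg. Tmax taken from the oral arm; Vss taken from the iv arm.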

[11] = Clearance in cynomolgus monkey at 5 mg/kg, iv; format: ADME, organism-based, Macaca fascicularis; set-up: dose 5 mg/kg, route intravenous; settings: in vivo
[12] = Half life in dog plasma at 25 mg/kg, po; format: ADME, organism-based, Canis lupus familiaris; set-up: dose 25 mg/kg, route oral
[13] = Cmax in mouse at 120 mg/kg, po; format: ADME, organism-based; set-up: dose 120 mg/kg, route oral; settings: in vivo
[14] = Tmax in cynomolgus monkey at 5 mg/kg, po; format: ADME, organism-based, Macaca fascicularis; set-up: dose 5 mg/kg, route oral; settings: in vivo; in short: as §1
[15] = AUC (0 to 24 hrs) in dog at 25 mg/kg, po; format: ADME, organism-based, Canis lupus familiaris; set-up: time < 24 hr, dose 25 mg/kg, route oral; settings: plasma
A2780 = experiment: Antiproliferative activity against human A2780 cells after 72 hrs by MTT assay; format: functional, cell-based; settings: A2780, 72 h
In short: (§3)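 Cell proliferation IC50 reported as the mean of three independent determinations. BT474 is a breast line (HER2+++/HER1+); A2780 serves as a HER-independent control.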

[16] = Antitumor activity against human GEO cells xenografted in athymic mouse at 120 mg/kg, po qd for 14 days; format: functional; settings: 336 h, read-out: TGI
In short: (§4)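 Xenograft-bearing mice dosed orally once daily in propylene glycol/Tween80/water (40:10:50). TGI taken as percent tumor growth inhibition during treatment; significance from mean tumor weight at end of treatment; body weight loss and morbidity monitored.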

[17] = biological target: Receptor tyrosine-protein kinase erbB-2 (Homo sapiens, UniProt P04626); experiment: Inhibition of human recombinant HER2 expressed in Sf9 cells by liquid scintillation counting
[18] = Protein binding in rat plasma at 10 uM by equilibrium dialysis; format: ADME, cell-free; settings: read-out: PPB (converted)
NCI-N87 = experiment: Antiproliferative activity against human NCI-N87 cells after 72 hrs by MTT assay; format: functional, cell-based; settings: NCI-N87, 72 h
Cytochrome P450 1A2 = biological target: T2, Cytochrome P450 1A2 (Homo sapiens, UniProt P05177); experiment: Inhibition of human CYP1A2; format: ADME
T2 sequence (P05177 whole entry): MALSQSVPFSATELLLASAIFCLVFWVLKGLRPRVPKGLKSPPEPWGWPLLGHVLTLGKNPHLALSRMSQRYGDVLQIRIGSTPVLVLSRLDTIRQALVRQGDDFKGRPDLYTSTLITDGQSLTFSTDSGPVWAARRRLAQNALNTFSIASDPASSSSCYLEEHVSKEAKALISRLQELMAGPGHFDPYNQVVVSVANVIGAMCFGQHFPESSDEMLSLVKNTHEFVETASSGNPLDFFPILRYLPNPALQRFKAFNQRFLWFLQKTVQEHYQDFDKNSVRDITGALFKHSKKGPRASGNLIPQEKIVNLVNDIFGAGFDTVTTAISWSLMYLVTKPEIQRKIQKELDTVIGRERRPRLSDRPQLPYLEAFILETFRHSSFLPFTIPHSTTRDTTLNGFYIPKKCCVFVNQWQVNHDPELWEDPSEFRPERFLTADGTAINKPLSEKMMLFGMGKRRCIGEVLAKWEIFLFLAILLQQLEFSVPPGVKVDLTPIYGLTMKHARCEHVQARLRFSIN

[19] = biological target: Receptor tyrosine-protein kinase erbB-4 (Homo sapiens, UniProt Q15303); experiment: Inhibition of human recombinant HER4 expressed in Sf9 cells by liquid scintillation counting
[20] = Volume of distribution at steady state in rat at 2.5 mg/kg, iv; format: ADME, organism-based; set-up: dose 2.5 mg/kg, route intravenous; settings: in vivo, read-out: Vdss; in short: as §2
[21] = Cmax in BALB/c mouse at 50 mg/kg, po; format: ADME, organism-based; set-up: dose 50 mg/kg, route oral; settings: in vivo
[22] = Cmax in cynomolgus monkey at 5 mg/kg, po; format: ADME, organism-based, Macaca fascicularis; set-up: dose 5 mg/kg, route oral; settings: in vivo
[23] = Mean residence time in dog at 1.5 mg/kg, iv; format: ADME, organism-based, Canis lupus familiaris; set-up: dose 1.5 mg/kg, route intravenous; settings: in vivo
[24] = Protein binding in cynomolgus monkey plasma at 10 uM by equilibrium dialysis; format: ADME, cell-free, Macaca fascicularis; settings: read-out: PPB (converted)
Mus musculus = species on record: Mus musculus; experiment: Toxicity in athymic mouse bearing human tumor cells assessed as weight loss; format: organism-based
In short: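 Mice carried human tumor xenografts (L2987, GEO, KPL4, N87) and were dosed orally once daily in propylene glycol/Tween80/water (40:10:50), with a q.d. × 21 schedule given. The L2987 dose levels included 30, 60 and 180 mg/kg. Toxicity was monitored during treatment as significant weight loss or morbidity.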

[25] = Tmax in dog at 25 mg/kg, po; format: ADME, organism-based, Canis lupus familiaris; set-up: dose 25 mg/kg, route oral; settings: in vivo
In short: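 Dog PK, average of two animals. Compound dosed as a PEG400/Tween80/water (50:0.1:50) solution, orally at 25 mg/kg and iv at 1.5 mg/kg. Oral data give Tmax; iv data give Vss.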

BT-474 = experiment: Antiproliferative activity against human BT474 cells after 72 hrs by MTT assay; format: functional, cell-based; settings: BT-474, 72 h; in short: as §3
[26] = Antitumor activity against human KPL4 cells xenografted in athymic mouse at 180 mg/kg, po qd for 21 days; format: functional; settings: KPL4, 504 h, read-out: TGI; in short: as §4
[27] = biological target: T1, Epidermal growth factor receptor and ErbB2 (HER1 and HER2) (Homo sapiens); experiment: Inhibition of HER1/HER2-mediated AKT phosphorylation in human GEO cells by Western blot; format: cell-based
[28] = Antitumor activity against human GEO cells xenografted in athymic mouse at 180 mg/kg, po qd for 14 days; format: functional; settings: 336 h, read-out: TGI; in short: as §4
[29] = Oral bioavailability in rat at 10 mg/kg; format: ADME, organism-based; settings: in vivo
[30] = Mean residence time in rat at 2.5 mg/kg, iv; format: ADME, organism-based; set-up: dose 2.5 mg/kg, route intravenous; settings: in vivo
[31] = AUC (0 to 24 hrs) in rat at 10 mg/kg, po; format: ADME, organism-based; set-up: time < 24 hr, dose 10 mg/kg, route oral; settings: plasma
[32] = AUC (0 to 4 hrs) in BALB/c mouse at 50 mg/kg, po; format: ADME, organism-based; set-up: time < 4 hr, dose 50 mg/kg, route oral; settings: plasma
[33] = Half life in rat plasma at 10 mg/kg, po; format: ADME, organism-based; set-up: dose 10 mg/kg, route oral

Chain of Receptor tyrosine-protein kinase erbB-2 (P04626 whole entry): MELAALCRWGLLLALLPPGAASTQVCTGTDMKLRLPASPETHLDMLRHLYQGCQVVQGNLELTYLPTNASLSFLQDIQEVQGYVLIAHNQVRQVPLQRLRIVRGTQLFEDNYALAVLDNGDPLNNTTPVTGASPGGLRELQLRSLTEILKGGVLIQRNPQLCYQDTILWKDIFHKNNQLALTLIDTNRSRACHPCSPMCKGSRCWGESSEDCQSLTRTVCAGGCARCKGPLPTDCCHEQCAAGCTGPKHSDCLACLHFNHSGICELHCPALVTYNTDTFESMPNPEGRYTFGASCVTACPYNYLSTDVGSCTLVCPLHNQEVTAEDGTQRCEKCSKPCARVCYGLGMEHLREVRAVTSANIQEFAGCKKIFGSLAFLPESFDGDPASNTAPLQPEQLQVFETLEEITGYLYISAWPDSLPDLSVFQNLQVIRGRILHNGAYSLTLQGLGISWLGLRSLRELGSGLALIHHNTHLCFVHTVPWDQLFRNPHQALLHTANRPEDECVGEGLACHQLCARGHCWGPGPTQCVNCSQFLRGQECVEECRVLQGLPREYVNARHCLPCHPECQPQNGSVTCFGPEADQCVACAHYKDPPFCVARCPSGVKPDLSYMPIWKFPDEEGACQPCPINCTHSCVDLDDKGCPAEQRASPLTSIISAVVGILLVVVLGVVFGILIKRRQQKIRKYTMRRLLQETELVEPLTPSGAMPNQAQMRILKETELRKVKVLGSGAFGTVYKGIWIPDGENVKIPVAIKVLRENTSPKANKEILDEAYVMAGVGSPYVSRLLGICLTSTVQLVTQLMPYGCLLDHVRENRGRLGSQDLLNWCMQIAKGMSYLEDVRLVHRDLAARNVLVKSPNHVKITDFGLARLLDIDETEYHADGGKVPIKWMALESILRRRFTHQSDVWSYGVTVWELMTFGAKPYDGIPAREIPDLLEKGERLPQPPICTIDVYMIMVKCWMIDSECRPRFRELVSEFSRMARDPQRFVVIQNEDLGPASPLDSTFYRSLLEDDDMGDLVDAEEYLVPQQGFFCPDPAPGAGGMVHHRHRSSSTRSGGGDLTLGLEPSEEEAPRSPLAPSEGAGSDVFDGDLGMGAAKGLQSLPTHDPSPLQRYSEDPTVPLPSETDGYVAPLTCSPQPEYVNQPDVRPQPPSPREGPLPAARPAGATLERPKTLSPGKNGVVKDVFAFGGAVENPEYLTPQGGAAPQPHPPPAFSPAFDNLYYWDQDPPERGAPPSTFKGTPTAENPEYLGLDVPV
Chain of Receptor tyrosine-protein kinase erbB-4 (Q15303 whole entry): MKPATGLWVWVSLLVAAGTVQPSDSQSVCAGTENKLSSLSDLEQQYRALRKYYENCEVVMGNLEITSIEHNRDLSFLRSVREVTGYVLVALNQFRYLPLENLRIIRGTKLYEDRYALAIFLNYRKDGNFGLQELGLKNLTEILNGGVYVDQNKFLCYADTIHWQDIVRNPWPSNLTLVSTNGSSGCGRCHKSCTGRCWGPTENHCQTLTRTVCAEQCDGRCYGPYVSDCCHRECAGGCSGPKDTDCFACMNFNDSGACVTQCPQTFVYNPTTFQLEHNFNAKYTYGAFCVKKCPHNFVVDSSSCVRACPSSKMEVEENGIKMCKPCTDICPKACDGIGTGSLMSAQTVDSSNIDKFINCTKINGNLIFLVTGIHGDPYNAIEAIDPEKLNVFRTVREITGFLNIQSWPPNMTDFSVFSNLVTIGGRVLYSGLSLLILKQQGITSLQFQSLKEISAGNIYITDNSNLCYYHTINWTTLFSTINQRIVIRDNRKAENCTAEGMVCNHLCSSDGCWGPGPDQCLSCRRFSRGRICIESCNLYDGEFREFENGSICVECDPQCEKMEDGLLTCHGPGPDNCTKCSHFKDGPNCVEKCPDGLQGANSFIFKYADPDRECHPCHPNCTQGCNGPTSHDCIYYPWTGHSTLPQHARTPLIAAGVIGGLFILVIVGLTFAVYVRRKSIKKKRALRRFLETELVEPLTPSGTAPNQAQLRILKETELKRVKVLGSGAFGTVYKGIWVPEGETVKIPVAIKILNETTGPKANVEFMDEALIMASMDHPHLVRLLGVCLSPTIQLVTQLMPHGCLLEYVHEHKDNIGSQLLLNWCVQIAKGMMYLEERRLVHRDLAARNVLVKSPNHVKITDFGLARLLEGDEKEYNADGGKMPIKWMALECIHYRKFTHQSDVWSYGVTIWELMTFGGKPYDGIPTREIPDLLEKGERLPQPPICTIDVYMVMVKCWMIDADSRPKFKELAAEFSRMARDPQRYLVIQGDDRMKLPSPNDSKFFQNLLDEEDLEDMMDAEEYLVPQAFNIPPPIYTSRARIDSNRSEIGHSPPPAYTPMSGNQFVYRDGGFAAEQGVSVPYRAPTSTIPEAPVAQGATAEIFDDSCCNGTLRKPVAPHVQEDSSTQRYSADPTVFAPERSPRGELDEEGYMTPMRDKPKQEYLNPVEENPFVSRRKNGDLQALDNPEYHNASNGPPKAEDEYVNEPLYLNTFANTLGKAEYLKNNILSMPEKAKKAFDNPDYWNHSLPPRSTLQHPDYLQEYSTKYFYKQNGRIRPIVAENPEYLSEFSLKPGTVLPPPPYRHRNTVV

Cc1c(NC(=O)OC[C@@H]2COCCN2)cn2ncnc(Nc3ccc4c(cnn4Cc4cccc(F)c4)c3)c12 [AC-480]
Stability [1]: 0.02 nmol/min | Cmax [2]: 600 nM | inhibition [3]: Dose-dependent effect | Vd [4]: 4 L/kg | Tmax [5]: 0.7 h | MRT [6]: 3.7 h | clearance [7]: 21.3 mL/min/kg | clearance [8]: 41.6 mL/min/kg | half-life [9]: 5.7 h | Tmax [10]: 1 h | clearance [11]: 10.5 mL/min/kg | half-life [12]: 7.2 h | Cmax [13]: 18000 nM | Tmax [14]: 1.5 h | AUC(0-t) at 24 h [15]: 14 µM·h | IC50 (A2780): > 10000 nM | inhibition in vivo at 120 mg/kg [16]: 95% | IC50 [17]: 22 nM | fraction unbound at 10 µM [18]: 0.029 | IC50 (NCI-N87): 450 nM | IC50 (Cytochrome P450 1A2): > 40000 nM | IC50 [19]: 190 nM | Vd [20]: 5.7 L/kg | Cmax [21]: 4100 nM | Cmax [22]: 500 nM | MRT [23]: 6.9 h | fraction unbound at 10 µM [24]: 0.031 | Activity (Mus musculus): Non-toxic | Tmax [25]: 2.3 h | IC50 (BT-474): 310 nM | inhibition in vivo at 180 mg/kg [26]: 129% | inhibition [27]: Dose-dependent effect | inhibition in vivo at 180 mg/kg [28]: 88% | bioavailability [29]: 40% | MRT [30]: 2.8 h | AUC(0-t) at 24 h [31]: 2.9 µM·h | AUC(0-t) at 4 h [32]: 13.3 µM·h | half-life [33]: 2.8 h
